# Compound activity: PubChem, The Scripps Research Institute Molecular Screening Center
# SIAE primary = blocks human sialic acid acetylesterase | Q9HAT2 | SIAE FP-Rh probe binding, fluorescence polarization | inhibition, % at 9.66 µM | actives 0.69% (n = 370,000) | AID 1053197;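 active = inhibition above a cutoff: mean of compounds within the control limits plus 3 SD of those, cut at about 17% in these data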;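 note: 0% = plate median of compound wells and 100% = probe without SIAE protein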
# TCR-CD3 inh = blocks the human TCR-CD3 interaction. TAMRA-labeled TCR probe fluorescence, biochemical. inhibition, % at 9.4 µM. actives 0.37% (n = 360,000);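 note: recombinant mutant TCR 2C K166C tagged with TAMRA read by polarization; 0% = receptor in buffer alone and 100% = receptor with positive control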
# mABHD4 FP = inhibitors of mouse ABHD4; Q8VD66; AID 720543; actives 0.54% (n = 370,000); inhibition, % at 8.92 µM; purified mABHD4, FP-Rh probe fluorescence polarization;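 active = inhibition exceeding the mean over every tested compound plus 3 SD, cut at about 30% in these data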;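 note: 0% = plate median of compound wells and 100% = S159A mutant with DMSO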
#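 Assay system: wild-type mouse ABHD4 protein; compound: single nominal dose of 8.92 µM, 0.89% DMSO final; schedule: 45 min + 60 min at 25 °C; measured by: FP readout, ex 525 nm / em 598 nm; evaluation: % inhibition of FP-Rh probe binding versus controls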
# HTRA1 inh = HTRA1 (human) protease inhibition. Q92743. recombinant HTRA1, FP-rhodamine activity-based probe, fluorescence polarization. inhibition, % at 5.96 µM. actives 0.5% (n = 340,000). AID 504803; in the data active = inhibition above about 36%;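 note: 0% = enzyme with DMSO and 100% = wells lacking enzyme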
# PRMT1 inh = blocks human protein arginine methyltransferase 1 | Q99873 | recombinant PRMT1, activity-based probe fluorescence polarization | inhibition, % at 2.79 µM | actives 1.3% (n = 370,000) | AID 652257;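 active = inhibition above about 21% made by adding two undisclosed values, limit read from the data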
# Target sequence (Q99873 whole entry, looked up): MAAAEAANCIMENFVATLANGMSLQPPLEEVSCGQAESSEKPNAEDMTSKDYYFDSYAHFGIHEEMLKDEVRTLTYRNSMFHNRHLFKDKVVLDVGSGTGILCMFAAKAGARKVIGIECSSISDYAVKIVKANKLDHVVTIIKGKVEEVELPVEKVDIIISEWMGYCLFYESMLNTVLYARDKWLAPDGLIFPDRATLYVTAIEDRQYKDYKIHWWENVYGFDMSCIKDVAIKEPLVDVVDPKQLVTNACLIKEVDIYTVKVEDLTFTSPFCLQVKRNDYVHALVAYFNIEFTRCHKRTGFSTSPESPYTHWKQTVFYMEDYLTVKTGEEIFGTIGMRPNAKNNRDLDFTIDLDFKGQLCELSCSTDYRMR
# BSA TAMRA ctr = counter-screen for TCR-CD3 interaction inhibitors: BSA probe | shares compounds with TCR-CD3 inh | TAMRA-labeled BSA probe fluorescence counterscreen | inhibition, % at 9.4 µM | actives 10% (n = 1,200) | AID 652035; in the data active = inhibition above about 23%;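 note: 0% = buffer low control and 100% = reference high control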
# TCR-CD3 conf = TCR-CD3 interaction inhibition, confirmation; shares compounds with TCR-CD3 inh; TAMRA-labeled TCR probe fluorescence binding assay; inhibition, % at 9.4 µM; actives 48% (n = 1,200)
# Active calls of the source: *; nt = no result given. Hits are enriched below; roughly 2.6% of the tested compounds scored in any of these assays. Cut-off read from the data, not from the text of the source, unless noted: active = inhibition above about 19%; inactive = the rest.
SMILES,SIAE primary,TCR-CD3 inh,mABHD4 FP,HTRA1 inh,PRMT1 inh,BSA TAMRA ctr,TCR-CD3 conf
CSc1ccccc1NC(=O)CN(C)Cc1ccc(Br)cc1,-1,2,-16,-20,-2,nt,nt
Cc1nnc(NC(=O)CSc2nnc(CC(=O)Nc3ccccc3F)n2C)s1,-2,66*,7,-2,-1,2,3
CCN(CC(=O)Nc1c(F)cccc1F)C(=O)/C=C/c1ccc2ccccc2n1,1,30*,-4,2,5,5,34*
COc1cc(OC)cc(C(=O)NC(=S)Nc2cccnc2)c1,8,-7,-7,-7,1,nt,nt
CCC(=O)NC(=S)NNC(=O)c1ccc(OC)cc1,4,20*,7,-4,3,-3,6
Cc1ccc(OCC(=O)N(C)C2CCCCC2)c([N+](=O)[O-])n1,2,3,-8,2,-1,nt,nt
CCOc1cccc(/C=N/NC(=S)Nc2cc(S(=O)(=O)N3CCOCC3)ccc2N2CCOCC2)c1O,9,21*,14,9,-4,-2,3
COc1cc(C(=O)N2CCC(N3CCCCCC3)CC2)cc(OC)c1OC,0,4,6,13,1,nt,nt
O=C(N/N=C/c1cc([N+](=O)[O-])ccc1O)c1cccc(N2CCCC2=O)c1,2,46*,11,-4,0,-10,37*
CCS(=O)(=O)NCc1ccc2c(c1)cc(C)n2C,-5,13,-2,22,0,nt,nt
Cc1cccc(/C=N/NC(=O)c2ccc3c(c2)OCCO3)c1O,1,19*,-14,11,6,-12,15
O=[N+]([O-])c1cccc(S(=O)(=O)/N=C(/Nc2ccccc2)c2ccccc2)c1,0,1,-4,-11,0,nt,nt
C=CCNC(=S)NNC(=O)c1cccn(Cc2cccc(Cl)c2)c1=O,-4,27*,7,9,-5,-4,25*
CCN1CCN(c2ccc(S(=O)(=O)N3CCCCC3)cc2NC(=O)c2ccc(C)o2)CC1,nt,nt,nt,-4,nt,nt,nt
Cc1cccc(/C=N/NC(=O)c2c(-c3ccccc3)noc2C)c1O,5,24*,-3,18,-4,-7,18
O=C1/C(=C\c2cccc([N+](=O)[O-])c2O)SC(=S)N1Cc1ccccc1,-6,82*,-27,9,16,-89,9
NS(=O)(=O)c1cc(C(=O)NC2CCSc3ccccc32)ccc1Cl (stereo unspecified),-43,40*,-36,-178,21,0,36*
O=C(NC(=S)Nc1ccccc1O)c1ccccc1Cl,-8,23*,-16,-17,-2,-5,16
CN(C(=O)c1ccccn1)c1nnc(-c2cccnc2)s1,7,2,-8,-1,0,nt,nt
COc1cccc(/C=N/Nc2cc(Cl)nc(C)n2)c1O,9,-8,2,19,0,nt,nt
O=C(CN(c1cccc(Br)c1)S(=O)(=O)c1ccccc1)N/N=C/c1cc([N+](=O)[O-])ccc1O,15,30*,4,nt,-2,-16,28*
CC(C)(C)c1ccc(-c2cn(C[C@H](Cc3ccccc3)n3c(=O)c4ccccc4n3Cc3ccccc3)nn2)cc1,-5,nt,3,nt,-2,nt,nt
COCCCNC(=O)C[C@H]1C[C@@]2(C(=O)OC)C(=C[C@H](COCc3ccccc3)O[C@@H]2C)N(Cc2cccc3ccccc23)C1=O,2,nt,-6,nt,-3,nt,nt
COc1ccc(CNC(=O)[C@@H](Cc2ccccc2)NC(=O)[C@H]2O[C@@H](n3ccc(=O)[nH]c3=O)[C@H](O)[C@@H]2O)cc1,-2,10,1,nt,-1,nt,nt
O=C(/C=C/c1ccccc1)Nc1cccc(C(=O)NCCCCc2ccccc2)c1,-151,44*,-93,-108,5,7,16
SMILES,SIAE primary,TCR-CD3 inh,mABHD4 FP,HTRA1 inh,PRMT1 inh,BSA TAMRA ctr,TCR-CD3 conf
Cc1ccc2c(=O)cc(C(F)F)oc2c1,5,23*,-1,6,1,-4,-1
CCN(CC)c1ccc(C(=O)c2ccccc2C(=O)O)c(O)c1,11,40*,28,15,2,56*,36*
CCc1ccc(NC(=O)NNC(=O)c2ccc3ccccc3c2O)cc1,15,22*,6,11,4,6,29*
O=C1CC(N(CCc2ccccc2)C(=S)Nc2ccccc2)C(=O)N1c1ccc(Br)cc1 (stereo unspecified),-140,24*,-118,-139,-1,3,3
CCOC(=O)CS(=O)(=O)c1nc(-c2ccccc2)cc(C(F)(F)F)n1,-5,22*,-4,-18,18,1,0
O=C1CC(N2CCN(C(c3ccccc3)c3ccccc3)CC2)C(=O)N1Cc1ccc(N2CCCC2=O)cc1 (stereo unspecified),4,-5,-3,-11,18,nt,nt
C[C@H](NC(=O)c1nc[nH]c1C(=O)N[C@@H](CCCCNC(=O)OC(C)(C)C)C(=O)OC(C)(C)C)C(=O)OCc1ccccc1,-14,27*,-29,-36,-2,1,3
CCc1cc2c(nc1CC)CCCN2S(=O)(=O)c1ccccc1C,3,2,0,nt,4,nt,nt
C/C(=C\C(=O)c1ccc(Br)cc1)NNC(=O)c1ccc(O)cc1,1,35*,-19,31,4,-12,27*
COc1cc2[nH]c(=O)n(C3CCCCC3)c(=O)c2cc1OC,-5,0,-7,2,-3,nt,nt
CCOC(=O)CSc1nnc(-c2ccc(S(=O)(=O)N3CCOCC3)cc2)n1-c1ccccc1,2,4,4,-2,1,nt,nt
Cc1nc(C/C(=N\N)c2ccc(O)cc2O)cs1,-3,2,8,2,7,nt,nt
O=C1/C(=C/c2ccc(O)c(O)c2)Oc2cc(O)ccc21,-74,-8,20,-38,5,nt,nt
COc1ccc(C2C(C#N)=C(N)OC3=C2C(=O)CCC3)cc1Cn1nc(C)c([N+](=O)[O-])c1C (stereo unspecified),4,42*,5,-3,-1,-1,1
O=C1CNC(=S)N1CCc1ccc(O)c(O)c1,9,31*,22,nt,5,-12,27*
O=C(CCc1nnc(CCCCc2ccccc2)o1)N1CCC(N2CCCC2)CC1,-1,24*,2,1,0,2,-1
Cc1sc2ncn(CC(=O)NCCCN3CC(C)CC(C)C3)c(=O)c2c1S(=O)(=O)N1CC(C)CC(C)C1 (stereo unspecified),0,-1,-1,4,-2,nt,nt
CCC(C)(C)n1nnnc1C(c1ccc2ncccc2c1)N1CCN(c2nc3ccccc3s2)CC1 (stereo unspecified),-5,-4,-4,-44,-1,nt,nt
CN(C(=O)CSc1nncn1C)C1CCCN(Cc2ccccc2F)C1 (stereo unspecified),0,7,-3,1,-1,nt,nt
COc1cc(OC)cc(C(=O)NNC(=S)NC(=O)c2cccnc2)c1,3,23*,7,6,-6,-3,20*
COc1cccc(OC)c1C(=O)NC(=S)Nc1cc(-c2nc3ccccc3[nH]2)ccc1Cl,-155,60*,-107,-98,2,19,18
